This is an account of results in PubChem BioAssay AID504477 (NMMLSC, 2011).

The source made the active and inactive calls.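 How the source made its calls: active means compounds whose self-toxic dose exceeds tenfold the dose that restores mitoxantrone killing of resistant cells; inactive means the rest.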

The subject of the experiment is Igrov ABCG2 cells + mitoxantrone, trypan blue viability, 3 d. Kind of experiment: chemosensitization of ABCG2-expressing resistant cells – Igrove cells, mitoxantrone, trypan blue, SAR set 2, SAR follow-up (AID 504477). In short, it runs like this:
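Technique: trypan blue counts by light microscopy; test system: ABCG2-expressing Igrove cells; quantity: 100,000 cells per mL; doses: test compound concentration series […] 1-100 µM; evaluation: compound level halving cell viability; times: compound exposure 3 days; probe or stimulus: mitoxantrone selective agent at one fixed concentration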
The term CC50 denotes the concentration at which the toxic effect on the cells reaches its halfway point. For the molecule `CC(=O)N1CCN(c2cc(-c3ccco3)nc3cc(-c4cccc(Cl)c4)nn23)CC1`, the CC50 was over 100 µM.

As to `COc1ccc(-c2cc3nc(-c4ccco4)cc(N4CCN(C(=O)c5ccoc5)CC4)n3n2)cc1`, the CC50 was over 100 µM.

Consider `COc1cccc(-c2cc3nc(-c4ccco4)cc(N4CCN(C(C)=O)CC4)n3n2)c1`, for which the CC50 is over 100 µM.

As to `CC(=O)N1CCN(c2cc(-c3ccco3)nc3cc(-c4ccccc4)nn23)CC1`, the CC50 was over 100 µM.

In the case of `COc1ccccc1-c1cc(N2CCN(C(=O)c3ccoc3)CC2)n2nc(-c3ccccc3)cc2n1`, the CC50 was > 7.62 µM (inactive).

Take `O=C(c1ccoc1)N1CCN(c2cc(-c3ccco3)nc3cc(-c4ccco4)nn23)CC1`: the CC50 is over 100 µM.
